Consider 97 compounds from ChEMBL document CHEMBL4513216, “Probing the Open Global Health Chemical Diversity Library for Multistage-Active Starting Points for Next-Generation Antimalarials” (ACS Infect Dis, 2020).

This data set is described as follows: Toxicity liver stage against HepG2, at 10uM. It counts as cell-based. Details: test concentration 10 uM, cell line HepG2-A16-CD81EGFP. Particulars: human, HepG2-A16-CD81EGFP cells; read-out: INHIBITION
In short, it runs like this: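 Uninfected HepG2-A16-CD81EGFP cells, 3 × 10^3 per well, 1536-well, plated on prespotted compound at 10 μM final, parasite-free screening media added to match infected plates; puromycin 10 μM positive, DMSO 0.5% negative; run in parallel with 48 h PbLuc assay at 37 °C, 5% CO2; viability by CellTiter-Glo luminescence, normalized to controls.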
With `CC(=O)Nc1c(C)noc1C=Cc1ccc(C)c(S(=O)(=O)NC2CC2)c1`, the cytotoxicity at 10 µM stood at 0.905%.

`CC(C)c1nc(C2CCCN2CCCc2nc3ccccc3o2)no1` (configuration not stated): the cytotoxicity at 10 µM is -8.43%.

`COc1ccc(C(=O)C2CCCN(c3cc(C#N)ccn3)C2)cc1OC` (configuration not stated): the cytotoxicity at 10 µM is -0.312%.

In the case of `COc1ccnc(CN(C)C(=O)CSc2nnc(N)s2)c1`, the cytotoxicity at 10 µM was determined as 3.94%.

In the case of `CCc1ccc(C(=O)NCCNc2ncccn2)cc1`, the cytotoxicity at 10 µM amounted to 0.364%.

Consider `CO[C@H]1CCN(S(=O)(=O)c2cn(C)cn2)[C@H]1Cc1cnn(C)c1`, for which the cytotoxicity at 10 µM was determined as 2.63%.

In the case of `CN(Cc1ccc(-n2cccn2)cc1)Cc1ncc[nH]1`, the cytotoxicity at 10 µM was found to be 1.79%.

Take `O=C(NC1CC1)C1CCCN(c2cccc(C(F)(F)F)n2)C1` (configuration not stated): the cytotoxicity at 10 µM is 2.43%.

Take `CC(C)n1cnnc1CN(C)C1CCCNC1` (configuration not stated): the cytotoxicity at 10 µM stood at 6.9%.

In the case of `CN(Cc1cc(Br)cn1C)C(=O)c1ccsc1`, the cytotoxicity at 10 µM was -10%.

Take `Cc1ccc2c(n1)N(Cc1csc(C)n1)CCN(C1CCOC1)C2` (configuration not stated): the cytotoxicity at 10 µM came out at 9.28%.

With `O=C(Nc1cc(-c2cccnc2)no1)C1CCCCC1`, the cytotoxicity at 10 µM came out at 0.171%.

In the case of `O=c1[nH]c(N2CCCCC2)nc2nccc(-c3ccc4c(c3)OCO4)c12`, the cytotoxicity at 10 µM is 9.54%.

As to `CN1CCN(c2ncnc3c2c(C(=O)NC2CC2)c2ccccn23)CC1`, the cytotoxicity at 10 µM amounted to 3.34%.

Take `O=C(C1CCCC1)N1C[C@@H]2CCNC[C@@H]21`: the cytotoxicity at 10 µM is -0.155%.

In the case of `Cc1ccc(C(=O)N(C)CC(=O)NCC(F)(F)F)cn1`, the cytotoxicity at 10 µM was -4.46%.

For `Cc1ccc(C(=O)N2CCC3(CCN3c3ncccn3)C2)cn1` (configuration not stated), the cytotoxicity at 10 µM is -135%.

With `Cc1ccc(C(=O)N2CCN(c3ccnc4ccsc34)CC2)o1`, the cytotoxicity at 10 µM was 38.7%.

For the compound `COc1ccc(C(=O)C2CCCN(c3cc(N)ncn3)C2)c(C)c1` (configuration not stated), the cytotoxicity at 10 µM came out at 5.31%.

In the case of `Cc1nccn1-c1ccc(CNC(=O)c2ccc(O)nc2)cn1`, the cytotoxicity at 10 µM turned out to be 1.75%.

Consider `CN1CCc2[nH]nc(C(=O)N3CCCC4(CC3)CNC(=O)O4)c2C1` (configuration not stated), for which the cytotoxicity at 10 µM is -44.6%.

For the compound `COCCN1CCN(Cc2ccc(C(C)=O)cc2)[C@H]2CS(=O)(=O)C[C@H]21`, the cytotoxicity at 10 µM is -0.571%.

On to `Cc1cccc(CN2CCc3ncnc(-c4ccsc4)c3CC2)n1`, for which the cytotoxicity at 10 µM is -78.2%.

On to `COCCNC(=O)C1(c2ccccc2C)CCOCC1`, for which the cytotoxicity at 10 µM is -9.04%.

For the compound `O=C(Nc1nncs1)NC1CCOc2ccccc21` (configuration not stated), the cytotoxicity at 10 µM was -10.4%.

With `CC(NC(=O)NCCCO)c1ccc(-c2ccncc2)cc1` (configuration not stated), the cytotoxicity at 10 µM was determined as 6.93%.

Turning to `CC1CN(Cc2ccc(C#N)cc2F)CCN1Cc1nccn1C` (configuration not stated), the cytotoxicity at 10 µM was -4.66%.

On to `COCCN1CCN(c2ccc(C)nn2)Cc2cccnc21`, for which the cytotoxicity at 10 µM was -3.68%.

For the compound `Cc1nc(CN2CCCN(CC(=O)N(C)C(C)(C)C#N)CC2)no1`, the cytotoxicity at 10 µM worked out at 9.5%.

On to `O=C(c1cnc(O)cn1)N1CCC(CN2CCOCC2)CC1`, for which the cytotoxicity at 10 µM came out at 9.49%.

For the compound `O=C(Cc1ccc(F)cc1)NCc1ccc(C(=O)O)o1`, the cytotoxicity at 10 µM is -8.06%.

With `Cc1nc(-c2ccc(F)c(F)c2)cc(C2CCNCC2)n1`, the cytotoxicity at 10 µM worked out at 2.04%.

As for `Cc1nc(C)c(CN2CCOC(CN(C)c3cccnn3)C2)s1` (configuration not stated), the cytotoxicity at 10 µM is -7.16%.

With `CC1CN(CC(=O)NCCc2ccncc2)Cc2ccccc2O1` (configuration not stated), the cytotoxicity at 10 µM is -0.369%.

Turning to `CCOc1cc(C)nc(N2CCN(C(=O)c3ccnn3C)CC2)n1`, the cytotoxicity at 10 µM was -4.37%.

With `Cc1cc(C)c(S(=O)(=O)Nc2c(C)noc2C)cc1C(=O)O`, the cytotoxicity at 10 µM is -8.18%.

In the case of `CNc1nc(C2CCCN2C(C)=O)nc2c1CN(C1CCCC1)CC2` (configuration not stated), the cytotoxicity at 10 µM was -9.44%.

Regarding `CN(C)CC1(O)CCCN(C(=O)CCn2cc(Cl)cn2)C1` (configuration not stated), the cytotoxicity at 10 µM was -138%.

`O=C(CN1CCSC2(CCCCC2)C1)NCC(F)(F)F`: the cytotoxicity at 10 µM is -6.4%.

For the compound `CNC(=O)[C@@H](C)NC(=O)c1cc(-c2ccc(F)cc2)c(C)s1`, the cytotoxicity at 10 µM was -5.2%.

For `CC(C1CCN(Cc2ccccc2OC(F)F)CC1)N1CCOCC1` (configuration not stated), the cytotoxicity at 10 µM was -7.4%.

As to `NC(=O)Cn1cc(NC(=O)N2CCCCCC2)cn1`, the cytotoxicity at 10 µM is -11.8%.

On to `CCn1nc(C(=O)N2CCNCC2C(=O)Nc2ccc(C)nc2)cc1C` (configuration not stated), for which the cytotoxicity at 10 µM was 10.2%.

Consider `COCCN1C[C@@H]2CCCO[C@@H]2[C@H](NC(=O)c2cnccn2)C1`, for which the cytotoxicity at 10 µM is 0.766%.

Turning to `COCCOc1ncccc1CNC(=O)N1CCOCC1`, the cytotoxicity at 10 µM is -43.8%.

As to `N#Cc1cccnc1NCc1cccnc1N1CCC(C(N)=O)CC1`, the cytotoxicity at 10 µM is -0.179%.

Take `CCc1nsc(N2CCc3sccc3C2)n1`: the cytotoxicity at 10 µM came out at 1.56%.

Take `CC(C)COC(=O)N1CCC2(CCNC2)C1` (configuration not stated): the cytotoxicity at 10 µM was -10.1%.

As to `CCn1cc(CN2CCCN(C(=O)c3ccn(C)c(=O)c3)CC2)cn1`, the cytotoxicity at 10 µM was -0.794%.

As for `Cn1cnnc1SCC(=O)NC1CC(=O)N(CCc2ccccc2)C1` (configuration not stated), the cytotoxicity at 10 µM was 3.03%.

Consider `CN(Cc1cncnc1)[C@@H]1CN(C(=O)c2ccco2)[C@@H]2CCCO[C@H]12`, for which the cytotoxicity at 10 µM is -113%.

As for `CCOC(=O)CNC(=O)C1OC(c2ccccc2)=NN1C(C)=O` (configuration not stated), the cytotoxicity at 10 µM was 0.53%.

Regarding `CCS(=O)(=O)c1ccccc1N1CCC(NC2CCCC2)CC1`, the cytotoxicity at 10 µM was -2.63%.

Turning to `Cc1cc(C(F)(F)F)cc(N2C[C@@H](CN(C)CCO)[C@@H](CO)C2)n1`, the cytotoxicity at 10 µM was -14.4%.

As for `O=c1n(CCNc2cccc3ccccc23)nc2ccccn12`, the cytotoxicity at 10 µM came out at 0.392%.

On to `O=C(c1ccc(C2CCCO2)s1)N1CCCOCC1` (configuration not stated), for which the cytotoxicity at 10 µM was -0.256%.

Consider `CC(=O)c1cc2ncc(C(=O)NC3CC3)cc2[nH]1`, for which the cytotoxicity at 10 µM was -0.0253%.

With `CNc1ccc(C(=O)N(C)Cc2ccc3ccccc3n2)cn1`, the cytotoxicity at 10 µM is 1.5%.

`Cn1cc(CN2C[C@@H]3COC[C@]3(COCC3CC3)C2)cn1`: the cytotoxicity at 10 µM was -112%.

Consider `O=C(c1ccc(=O)[nH]n1)N1CCCC1C1CCCC1` (configuration not stated), for which the cytotoxicity at 10 µM was -7.09%.

Consider `Cc1ccc(OCC(=O)N(C)Cc2cccc(F)c2)cn1`, for which the cytotoxicity at 10 µM came out at 27.6%.

Turning to `CCCN1CC2(CCN(C)CC2)CC1C(=O)NCCn1ccc(C)n1` (configuration not stated), the cytotoxicity at 10 µM was -5.64%.

For `Cc1cccc(OC2CCN(c3ncc(C#N)cc3Cl)CC2)n1`, the cytotoxicity at 10 µM was determined as 8.13%.

With `COCc1nc(C(=O)OCC2CCN(c3ccccc3)C2)cs1` (configuration not stated), the cytotoxicity at 10 µM is -1.31%.

Take `O=C(N[C@@H]1CN(CCc2ccc(F)cc2)C[C@H]1O)c1cscn1`: the cytotoxicity at 10 µM is -3.08%.

Regarding `Cc1ccc(-c2cn[nH]c2C2CCCN(c3ncccn3)C2)cc1` (configuration not stated), the cytotoxicity at 10 µM stood at 87.3%.

For the compound `O=S(=O)(NCC(O)c1cccs1)c1ccccc1Cl` (configuration not stated), the cytotoxicity at 10 µM is -67%.

`Cc1nnc2n1CCN(Cc1csc(COc3ccccc3)n1)C2`: the cytotoxicity at 10 µM is -14.3%.

Consider `Cc1ccc(C(=O)N2CC[C@H]3[C@@H]2CCC(=O)N3c2ccccc2)cn1`, for which the cytotoxicity at 10 µM is -112%.

Turning to `COc1ccc(OC)c(C2CCN(C(=O)CCc3n[nH]c(N)n3)C2)c1` (configuration not stated), the cytotoxicity at 10 µM worked out at 5.27%.

For `O=C(Cc1ccc(F)c(Br)c1)NC1CCN(CC(F)F)CC1`, the cytotoxicity at 10 µM was -22%.

With `OCCN1CCc2[nH]nc(C(c3ccccc3)c3ccccc3)c2C1`, the cytotoxicity at 10 µM is -2.98%.

As for `Nc1ccncc1-n1cc(CCO)cn1`, the cytotoxicity at 10 µM came out at 0.769%.

In the case of `C1CN(c2nc(C3CC3)ns2)CCS1`, the cytotoxicity at 10 µM was -11.6%.

As to `CCOC(=O)C1(O)CCN(C(=O)Nc2cccc(CC)c2)CC1`, the cytotoxicity at 10 µM was -140%.

As for `CC(C)(C)c1n[nH]cc1CNCC1CCN(C2CC2)C1` (configuration not stated), the cytotoxicity at 10 µM turned out to be 2.16%.

On to `COCc1cn([C@@H]2c3ccccc3C3(CCNCC3)[C@H]2O)nn1`, for which the cytotoxicity at 10 µM worked out at 1.2%.

In the case of `NC(C(=O)N1CCSc2ccccc2C1)c1ccccc1` (configuration not stated), the cytotoxicity at 10 µM turned out to be 4.59%.

As to `CN(CC1CCOC1)c1ccc(Br)cn1` (configuration not stated), the cytotoxicity at 10 µM turned out to be 8.35%.

Regarding `Cc1cc(CNc2ccccc2N2CCCCC2)no1`, the cytotoxicity at 10 µM was -1.31%.

With `CNC(=O)c1cc2c(nc1NCC1CC1)CCN(c1ccncn1)CC2`, the cytotoxicity at 10 µM worked out at 3.17%.

Regarding `O=C([C@@H]1C[C@H]2[C@H](CCN2Cc2nccs2)O1)N1CCOCC1`, the cytotoxicity at 10 µM is -8.66%.

For the compound `CC(C)c1nccn1-c1nccnc1C1CCCN1Cc1cccnc1` (configuration not stated), the cytotoxicity at 10 µM was 7.77%.

Take `Fc1cnc(N2CCC3(COCc4cnc(NCC5CC5)nc43)C2)nc1` (configuration not stated): the cytotoxicity at 10 µM was -4.43%.

In the case of `CC(C)CNC(=O)CNC(=O)c1nc(Cc2c(Cl)cccc2Cl)no1`, the cytotoxicity at 10 µM stood at 9.11%.

Consider `Cc1ccc(NC(=O)N2CC[C@@H](O)C2)c(-c2nc(C3CC3)no2)c1`, for which the cytotoxicity at 10 µM was -4.16%.

For the compound `CN(C)[C@@H]1CN(C(=O)Cc2cccc(F)c2)[C@@H]2CCCO[C@H]12`, the cytotoxicity at 10 µM worked out at 1.37%.

In the case of `Cc1ccc2cc(C(=O)N3CCN(C(=O)N(C)C)CC3)ccc2n1`, the cytotoxicity at 10 µM was -52.1%.

Regarding `COCCOc1ccnc(-c2noc([C@@H]3CCCN3C)n2)c1`, the cytotoxicity at 10 µM is -7.18%.

Take `CC(C)=CCN1C[C@@H]2CC[C@H]1CN(C(=O)c1c[nH]c(=O)c(Cl)c1)C2`: the cytotoxicity at 10 µM is -14.5%.

For `O=C(NCC1CC1)C1CN(C(=O)c2cccnc2)CC12CCOCC2` (configuration not stated), the cytotoxicity at 10 µM worked out at 3.25%.

With `COc1ccc(CN2Cc3[nH]nc(C(=O)N(C)C)c3C2)cc1`, the cytotoxicity at 10 µM was -2.48%.

As for `Cc1ccc2cc(CNCCN3CCCC3)c(=O)[nH]c2c1`, the cytotoxicity at 10 µM is -1.89%.

Take `Cn1c(CN2CCC(OCc3cccnc3)CC2)cc2ccccc21`: the cytotoxicity at 10 µM is -2.65%.

As to `CCc1cnc(CN(C)C2CCN(c3sccc3C#N)C2=O)s1` (configuration not stated), the cytotoxicity at 10 µM is 8.32%.

As to `CC(C)n1ccnc1CN1CCCN(C(=O)c2nccnc2N)CC1`, the cytotoxicity at 10 µM is -7.26%.

Turning to `CCOCC(=O)N1CCc2c(ncnc2N2CCOCC2)C1`, the cytotoxicity at 10 µM is -6.63%.
